# This is a sample that favours compounds with a hit; in the whole collection about 2.2% have one here.
# SIAE primary – human SIAE inhibition, primary screen; Q9HAT2; SIAE FP-Rh probe binding, fluorescence polarization; inhibition, % at 9.66 µM; 370,000 compounds, 0.69% hits;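 active = inhibition above a cutoff: mean of compounds within the control limits plus 3 SD of those, cut at about 17% in these data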;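 note: 0% = plate median of compound wells and 100% = probe without SIAE protein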
# TDP2 inh – TDP2 (human) inhibition, absorbance primary screen | O95551 | AID 720702 | 370,000 compounds, 0.34% hits | inhibition, % at 12.8 µM | recombinant TDP2, T5PNP hydrolysis, p-nitrophenol absorbance 415 nm;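 active = inhibition above the mean of all tested compounds plus 3 SD, set per campaign, cut at about 25% in these data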;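 note: 0% = DMSO with enzyme and 100% = buffer with substrate but no TDP2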
#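 System – recombinant human TDP2 · Quantity – TDP2 enzyme at 120 nM final · Doses – single concentration, 12.8 µM nominal, with 1% DMSO · Incubation – 2 h at 37 °C · Measured by – epi absorbance of p-nitrophenol freed from T5PNP by hydrolysis · Read-out – % inhibition relative to enzyme-containing and enzyme-free wells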
# mABHD4 FP – inhibitors of mouse ABHD4 | purified mABHD4, FP-Rh probe fluorescence polarization | inhibition, % at 8.92 µM | 370,000 compounds, 0.54% hits | AID 720543;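 active = inhibition exceeding the mean over every tested compound plus 3 SD, cut at about 30% in these data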;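 note: 0% = plate median of compound wells and 100% = S159A mutant with DMSO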
#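 Assay system: Wild-type mouse ABHD4 protein | Medium: HEPES pH 7.0 buffer, 150 mM NaCl, 0.01% Pluronic F-127 | Incubation: Enzyme–compound pre-incubation 45 min, then probe 60 min, both 25 °C | Technique: Fluorescence polarization with parallel and perpendicular emission, 525/598 nm | Evaluation: % inhibition of FP-Rh probe binding versus controls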
# LEDGF integ inh – blocks HIV-1 LEDGF/p75-dependent DNA integration; 370,000 compounds, 0.64% hits; TR-FRET IN-LEDGF/p75 DNA integration, Eu/Cy5; inhibition, % at 3.7 µM;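 active = inhibition above the screen-wide mean plus 3 SD, cut at about 13% in these data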;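 note: signal is the Cy5 over europium emission ratio at 671 and 618 nm; 0% = plate median of compound wells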
# TCR-CD3 inh – inhibitors of human TCR-CD3 interaction; TAMRA-labeled TCR probe fluorescence, biochemical; inhibition, % at 9.4 µM; 360,000 compounds, 0.37% hits; AID 651800; in the data active = inhibition above about 19%;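 note: recombinant mutant TCR 2C K166C tagged with TAMRA read by polarization; 0% = receptor in buffer alone and 100% = receptor with positive control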
# HTRA1 inhibitor – HTRA1 (human) protease inhibition; recombinant HTRA1, FP-rhodamine activity-based probe, fluorescence polarization; AID 504803; 340,000 compounds, 0.5% hits; inhibition, % at 5.96 µM; in the data active = inhibition above about 36%;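 note: 0% = enzyme with DMSO and 100% = wells lacking enzyme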
# Target sequence (Q92743 whole entry, looked up): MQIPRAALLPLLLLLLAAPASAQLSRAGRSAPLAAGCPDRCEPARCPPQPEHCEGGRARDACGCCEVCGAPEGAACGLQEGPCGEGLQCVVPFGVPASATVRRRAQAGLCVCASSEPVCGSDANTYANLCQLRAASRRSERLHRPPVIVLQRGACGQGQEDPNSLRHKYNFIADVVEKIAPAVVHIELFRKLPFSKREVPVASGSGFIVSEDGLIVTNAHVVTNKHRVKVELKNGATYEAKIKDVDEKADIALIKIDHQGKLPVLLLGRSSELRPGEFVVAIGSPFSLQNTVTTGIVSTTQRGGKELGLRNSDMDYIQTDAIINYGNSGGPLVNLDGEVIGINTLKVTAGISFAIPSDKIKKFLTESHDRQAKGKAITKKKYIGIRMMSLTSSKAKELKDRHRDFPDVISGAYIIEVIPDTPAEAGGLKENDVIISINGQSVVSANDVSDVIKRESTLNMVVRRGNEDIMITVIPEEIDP
# SIAE confirm – human SIAE inhibition, confirmation. shares compounds with SIAE primary. SIAE FP-Rh activity-based probe, fluorescence polarization. inhibition, % at 9.66 µM. 2,300 compounds, 13% hits;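 active = mean inhibition of the replicates above the hit cutoff set in the primary screen, cut at about 17% in these data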;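 note: 0% = SIAE with DMSO and probe and 100% = probe without SIAE; inhibitors lower polarization as more probe stays unbound to SIAE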
# * hit, by the source's call; / = not tested or not shown.
SMILES,SIAE primary,TDP2 inh,mABHD4 FP,LEDGF integ inh,TCR-CD3 inh,HTRA1 inhibitor,SIAE confirm
O=C(Nc1ccc(N2CCCCC2)cc1)c1ccccc1,-2.4,0.5,0.1,-5.2,7.2,-11.5,/
COc1cc(/C=N/NC(=O)c2ccccc2)ccc1O,-3.1,-4.1,0.9,-8.2,5.5,-1.4,/
CCN(CC)c1ccc(/C=N/N(c2ccccc2)c2ccccc2)c(O)c1,2.9,6.7,5.2,0.6,-6.3,23.0,/
COCCNC(=S)Nc1ccc(Cl)c(Cl)c1,2.9,-0.6,-7.9,5.1,-4.6,0.6,/
COc1ccc(CC(C(=O)Nc2ccc(OC)cc2)c2nn[nH]n2)cc1 (configuration not stated),25.6*,-15.8,-6.4,0.5,-9.1,2.2,0.5
COC(=O)c1c([N+](=O)[O-])c(OC)c(OC)c(OC)c1[N+](=O)[O-],18.6*,-2.3,2.6,4.1,6.0,-3.6,6.9
O=C(Nc1ccc(-c2csc(Nc3ccc(Cl)cc3)n2)cc1)c1cc([N+](=O)[O-])cc(C(F)(F)F)c1,15.0,-8.6,-9.4,3.4,-4.9,-7.1,/
O=C(N/N=C/c1ccccc1)c1ccco1,-1.1,1.3,1.5,2.1,7.2,2.0,/
CC(=O)NC(=S)Nc1ccc(NC(=S)NC(=O)/C=C/c2ccco2)cc1,31.0*,-5.0,-6.9,3.4,0.0,-0.3,-27.9
COc1ccc(/C=N/n2c(-c3ccccc3)n[nH]c2=S)cc1,21.9*,1.1,4.7,0.2,3.5,3.9,0.3
COC(=O)[C@]12C[C@H](CC(=O)NCC34CC5CC(CC(C5)C3)C4)C(=O)N(Cc3cccc4ccccc34)C1=C[C@H](C1CCCC1)O[C@@H]2C,-3.6,2.3,0.1,-0.6,/,/,/
C=CCN1C(=O)[C@@H](CC(=O)N2CCCC2)[C@]2(C(=O)OC)CCCCC=C12,-7.6,6.1,-7.5,8.8,/,/,/
COc1cc(OC)c2c(O)c3c(=O)cc(C)oc3c(-c3c(OC)cc4cc5c(c(O)c4c3O)C(=O)CC(C)(O)O5)c2c1 (configuration not stated),-6.8,1.7,-12.4,1.7,/,/,/
COc1cccc(CN(C)C(=O)CC[C@H]2O[C@@H](n3ccc(=O)[nH]c3=O)[C@H](O)[C@@H]2O)c1,-5.0,0.3,3.2,4.2,-3.9,/,/
CC(C)CN1C(=O)C(=O)N(CC(=O)N(C)CC(=O)Nc2ccc(F)cc2)C1=O,19.9*,-2.0,-0.5,0.3,-1.3,-1.2,3.2
Nc1cccc(C2=Nc3cccc4cccc(c34)N2)c1,44.6*,5.3,-3.8,-0.1,0.1,-3.2,3.6
COc1cccc(C(=O)OC(C)C(=O)Nc2ccc3c(c2)OCO3)c1 (configuration not stated),19.3*,6.1,5.7,1.9,4.2,-1.4,0.7
Cc1ccccc1CN1CCN(C(=O)[C@H]2O[C@@H](n3cnc(C(N)=O)n3)[C@H](O)[C@@H]2O)CC1,18.7*,-1.6,-2.7,-0.9,3.9,/,29.0*
Nc1nc(NCc2ccco2)nc(N2CCCCC2)c1[N+](=O)[O-],18.6*,0.2,-1.2,-2.6,6.2,3.1,1.4
CCCCN(C)C(=O)CNc1nnnn1-c1ccccc1,0.0,-3.8,2.9,-2.6,/,/,/
O=C1N=c2ccc(Br)cc2=C1c1sc(=S)n(NS(=O)(=O)c2ccccc2)c1O,11.5,1.5,25.5,-1.2,12.8,-1.8,/
COc1cccc2c1-c1c(O)cccc1C2=O,2.5,1.7,-0.8,3.6,0.1,-0.9,/
O=C(CNC(=O)C1CCCCC1)Nc1ccccc1Cl,80.5*,7.6,-6.5,2.2,5.1,7.9,-0.9
COc1ccc(Cl)cc1NC(=S)N1CCN(C(=O)c2ccco2)CC1,39.3*,-5.6,3.2,-1.5,1.8,6.6,-5.2
CC(=O)NCCC(=O)Nc1cc(S(=O)(=O)Nc2ccc(Cl)cc2)ccc1N1CCCC1,17.8*,6.8,4.3,-1.3,7.1,-2.7,4.3
SMILES,SIAE primary,TDP2 inh,mABHD4 FP,LEDGF integ inh,TCR-CD3 inh,HTRA1 inhibitor,SIAE confirm
COc1ccc(C)cc1NC(=O)CN1C(=O)COc2ccc(C)cc21,-7.7,4.1,-0.3,-3.3,-4.5,0.2,/
O=C1N=c2ccccc2=C1c1sc(=S)n(NC(=O)c2cccc(O)c2)c1O,29.0*,3.5,25.5,1.4,1.8,-0.2,32.6*
CCN(CC)CCNc1nc(-c2ccc(OC)cc2)c(-c2ccc(OC)cc2)s1,-2.4,-2.1,4.3,1.1,-2.2,14.6,/
Cc1ccc(-c2csc3ncnc(N4CCN(S(=O)(=O)c5cccs5)CC4)c23)cc1,/,/,/,/,/,1.6,/
COC(=O)c1ccc(C(=O)OC)c(NC(=O)C2CCCO2)c1 (configuration not stated),-1.1,7.6,-0.5,-2.4,3.1,-5.0,/
CC(C)[C@H]1/C(=C/C2CC2)N2C(=O)C[C@@H](c3ccccc3)N=C2N1Cc1ccc2c(c1)OCO2,-1.7,1.9,-3.0,-2.5,/,/,/
O=C(CN(Cc1ccc(Br)cc1)S(=O)(=O)c1ccccc1)NCC1CCCO1 (configuration not stated),18.1*,6.6,-6.7,0.7,-6.1,-2.5,16.2
COc1ccccc1Nc1nc(-c2cccs2)cs1,0.9,3.2,7.4,-1.5,-1.9,1.9,/
CCOc1cc(-c2nc(-c3ccccc3)c(-c3cc([N+](=O)[O-])ccc3C)[nH]2)ccc1O,24.4*,-3.3,13.4,-2.3,-7.4,9.7,6.5
COc1ccc(S(=O)(=O)Nc2cc3c4c(c2)CCN4C(=O)CC3)cc1,17.1*,-1.9,-5.0,1.3,-3.5,-4.4,4.6
O=[N+]([O-])c1ccc(Cl)c(S(=O)(=O)NC2=NCCC2)c1,1.1,-5.7,3.3,-1.4,0.2,-3.0,/
CCc1ccc(NC(=O)CSc2nc3c(c(=O)n(C)c(=O)n3C)n2C)cc1,5.8,1.3,3.2,-3.9,0.0,-2.2,/
Cc1cccc(N2C(=O)c3cccc4c(N)ccc(c34)C2=O)c1,11.1,-4.0,28.8,-1.2,16.4,18.6,/
C=CCn1c(C)nnc1SCC(=O)N1c2ccccc2NC(=O)C1(C)C,17.9*,6.9,0.8,2.4,0.2,3.4,-8.4
COC(=O)c1cccc(NC(=O)c2cc3ccccc3o2)c1,-9.1,-12.2,-24.2,-4.9,-2.4,-22.5,/

# High-throughput results from PubChem BioAssay.
